# Data taken from ChEMBL document CHEMBL2396651, “Improving the biological activity of the antimicrobial peptide anoplin by membrane anchoring through a lipophilic amino acid derivative” (Bioorg Med Chem Lett, 2013).
# Numbered stars: 1 amine (or outer) side, 2 acyl side, 3 side chain; on linkers, the order of the positions; unused ones are H or OH. Square brackets hold non-standard residues; d marks the D form. Peptide text beside a SMILES is read from it. * marks the point of attachment. X1 = CCCCCCCCC[C@H](N[*:1])C(=O)[*:2]; Decanoyl = CCCCCCCCCC(=O)*
# Legend:
# [1] = Therapeutic index, ratio of EC50 for hemolysis of sheep erythrocytes to MIC for Escherichia coli ATCC 8739; conditions: read-out: TI
# How it was run: (§1)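 Computed as the hemolytic EC50 divided by the MIC against the named strain, both in the same mass-per-volume units. Both inputs come from this paper's hemoglobin-leakage and growth-inhibition assays.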
# [2] = system: Staphylococcus aureus; assay: Antibacterial activity against Staphylococcus aureus ATCC […] assessed as growth inhibition after 24 hrs by broth microdilution method; type: functional
# [3] = Induction of membrane lysis in DOPC large unilamellar vesicles model assessed as release of carboxyfluorescein at 50 ug/mL by fluorescence spectroscopic analysis relative to control; type: physicochemical
# [4] = Induction of membrane lysis in DOPC/DOPG large unilamellar vesicles model assessed as release of carboxyfluorescein at 50 ug/mL by fluorescence spectroscopic analysis relative to control; type: physicochemical
# [5] = Therapeutic index, ratio of EC50 for hemolysis of sheep erythrocytes to MIC for Staphylococcus aureus ATCC […]; conditions: read-out: TI; how it was run: as §1
# [6] = system: Escherichia coli; assay: Antibacterial activity against Escherichia coli ATCC 8739 assessed as growth inhibition after 24 hrs by broth microdilution method; type: functional; conditions: ATCC 8739, 24 h
# [7] = Hemolytic activity in sheep erythrocytes after 1 hr; type: ADME, cell-based; conditions: Ovis aries, Erythrocyte
# How it was run: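 Red blood cells were exposed to the peptides, and hemoglobin leakage was the read-out.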
Compound,selectivity ratio [1],MIC [2] [µg/mL],Activity [3] [%],Activity [4] [%],selectivity ratio [5],MIC [6] [µg/mL],EC50 [7] [µg/mL]
CCCCCCCCCC(=O)NCC(=O)N[C@@H](CC(C)C)C(=O)N[C@@H](CC(C)C)C(=O)N[C@@H](CCCCN)C(=O)N[C@@H](CCCNC(=N)N)C(=O)N[C@H](C(=O)N[C@@H](CCCCN)C(=O)N[C@H](C(=O)N[C@@H](CC(C)C)C(=O)N[C@@H](CC(C)C)C(N)=O)[C@@H](C)O)[C@@H](C)CC (Decanoyl-GLLKRIKTLL-NH2),2,2.5,62,100,2,2.5,5
CCCCCCCCC[C@H](NC(=O)[C@H](CC(C)C)NC(=O)[C@@H](NC(=O)[C@H](CCCCN)NC(=O)[C@@H](NC(=O)[C@H](CCCNC(=N)N)NC(=O)[C@H](CCCCN)NC(=O)[C@H](CC(C)C)NC(=O)[C@H](CC(C)C)NC(=O)CN)[C@@H](C)CC)[C@@H](C)O)C(N)=O (H-GLLKRIKTL[X1]-NH2),3.7,2.5,48,48,30.8,10.3,77
CCCCCCCCC[C@H](NC(=O)[C@H](CCCNC(=N)N)NC(=O)[C@H](CCCCN)NC(=O)[C@H](CC(C)C)NC(=O)[C@H](CC(C)C)NC(=O)CN)C(=O)N[C@@H](CCCCN)C(=O)N[C@H](C(=O)N[C@@H](CC(C)C)C(=O)N[C@@H](CC(C)C)C(N)=O)[C@@H](C)O (H-GLLKR[X1]KTLL-NH2),1.9,2.5,45,48,15.6,10.3,39
CCCCCCCCC[C@H](NC(=O)CN)C(=O)N[C@@H](CC(C)C)C(=O)N[C@@H](CCCCN)C(=O)N[C@@H](CCCNC(=N)N)C(=O)N[C@H](C(=O)N[C@@H](CCCCN)C(=O)N[C@H](C(=O)N[C@@H](CC(C)C)C(=O)N[C@@H](CC(C)C)C(N)=O)[C@@H](C)O)[C@@H](C)CC (H-G[X1]LKRIKTLL-NH2),10.5,2.5,47,48,43.2,5.2,108
H-GLLKRIKTLL-NH2 [ANOPLIN],> 12.2,20.6,41,35,> 24.3,41,> 500
